Results published in ChEMBL document CHEMBL1154183, “Structure-based optimization of potent and selective inhibitors of the tyrosine kinase erythropoietin producing human hepatocellular carcinoma receptor B4 (EphB4)” (J Med Chem, 2009).

Legend:
[1] = molecular target: MAP/microtubule affinity-regulating kinase 3 (Homo sapiens) (UniProt P27448); assay: Inhibition of MARK3 assessed as remaining enzyme activity at 3 uM relative to DMSO
How it was run: (§1)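 Radiometric kinase assay run robotically at room temperature for 30 min. Contained 10 mM magnesium acetate and [γ-33P]ATP (800 cpm/pmol) at 5, 20 or 50 μM, chosen per kinase to be at or below its ATP Km. Reactions were started with MgATP, stopped with orthophosphoric acid and spotted onto P81 filters. Result is mean % activity of duplicates at one inhibitor concentration versus DMSO control.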

[2] = molecular target: Calcium/calmodulin-dependent protein kinase type 1 (Homo sapiens) (UniProt Q14012); assay: Inhibition of CAMK1 assessed as remaining enzyme activity at 3 uM relative to DMSO
[3] = molecular target: LIM domain kinase 1 (Homo sapiens) (UniProt P53667); assay: Binding affinity to LIMK1 assessed as percentage of kinase remaining bound to the bead at 1 uM by T7 phage display based binding assay
Chain of LIM domain kinase 1 (Homo sapiens) (P53667 whole entry, looked up, the tested form may be a part): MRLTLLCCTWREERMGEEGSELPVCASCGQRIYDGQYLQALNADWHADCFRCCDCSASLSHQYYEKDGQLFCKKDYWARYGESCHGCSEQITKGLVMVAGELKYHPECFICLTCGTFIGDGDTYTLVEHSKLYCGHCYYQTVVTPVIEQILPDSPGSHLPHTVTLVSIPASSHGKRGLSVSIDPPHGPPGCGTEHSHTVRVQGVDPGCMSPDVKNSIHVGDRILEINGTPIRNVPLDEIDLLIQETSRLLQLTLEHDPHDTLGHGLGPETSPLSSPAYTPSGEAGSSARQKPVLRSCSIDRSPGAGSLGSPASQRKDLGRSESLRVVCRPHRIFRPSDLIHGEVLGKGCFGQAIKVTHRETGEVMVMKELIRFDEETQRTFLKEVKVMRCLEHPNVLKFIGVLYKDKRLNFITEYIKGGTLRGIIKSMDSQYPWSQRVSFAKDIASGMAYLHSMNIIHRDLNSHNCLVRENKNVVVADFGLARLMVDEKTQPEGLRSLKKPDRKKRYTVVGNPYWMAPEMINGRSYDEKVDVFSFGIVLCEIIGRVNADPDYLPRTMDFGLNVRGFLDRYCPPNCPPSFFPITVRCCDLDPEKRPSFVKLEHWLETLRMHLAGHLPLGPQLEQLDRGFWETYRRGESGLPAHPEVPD
How it was run: (§2)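 Competition binding assay run by a contract lab. Each kinase was expressed as a fusion to T7 phage, full-length for small kinases and catalytic domain for large ones. Phage were mixed with an immobilized known kinase inhibitor on streptavidin magnetic beads and with test compound at a single 1 μM. Kinase/phage still bound to the beads was quantified by qPCR and expressed as % of DMSO control.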

[4] = molecular target: Mitogen-activated protein kinase kinase kinase kinase 2 (Homo sapiens) (UniProt Q12851); assay: Inhibition of GCK assessed as remaining enzyme activity at 1 uM relative to DMSO
Chain of Mitogen-activated protein kinase kinase kinase kinase 2 (Homo sapiens) (Q12851 whole entry): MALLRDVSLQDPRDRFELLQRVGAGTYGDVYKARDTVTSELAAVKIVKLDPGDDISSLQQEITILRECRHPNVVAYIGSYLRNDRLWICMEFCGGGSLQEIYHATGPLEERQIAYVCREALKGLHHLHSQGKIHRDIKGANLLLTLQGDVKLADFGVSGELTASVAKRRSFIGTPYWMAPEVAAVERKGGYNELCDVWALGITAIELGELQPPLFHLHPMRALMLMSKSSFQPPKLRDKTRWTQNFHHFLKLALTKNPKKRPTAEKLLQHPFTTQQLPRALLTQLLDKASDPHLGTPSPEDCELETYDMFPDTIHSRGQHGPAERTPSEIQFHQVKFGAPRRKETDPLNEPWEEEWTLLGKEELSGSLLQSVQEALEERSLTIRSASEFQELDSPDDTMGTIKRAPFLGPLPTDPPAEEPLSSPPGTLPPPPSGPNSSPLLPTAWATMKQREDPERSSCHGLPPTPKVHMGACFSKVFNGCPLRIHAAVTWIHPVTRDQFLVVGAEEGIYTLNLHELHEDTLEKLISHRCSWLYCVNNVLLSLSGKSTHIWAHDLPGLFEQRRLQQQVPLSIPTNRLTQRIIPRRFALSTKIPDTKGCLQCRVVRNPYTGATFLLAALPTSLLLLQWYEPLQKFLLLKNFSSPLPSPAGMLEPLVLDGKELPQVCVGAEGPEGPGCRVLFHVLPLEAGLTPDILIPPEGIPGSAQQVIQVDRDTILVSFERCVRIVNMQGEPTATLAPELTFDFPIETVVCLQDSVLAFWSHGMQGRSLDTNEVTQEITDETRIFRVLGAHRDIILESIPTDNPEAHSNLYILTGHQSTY
How it was run: (§3)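 Dundee kinase panel, radiometric: [γ-33P]ATP (800 cpm/pmol) at 5, 20 or 50 μM, at or below each kinase's ATP Km; 10 mM magnesium acetate; robotic, room temperature, 30 min. Reactions started with MgATP, stopped with orthophosphoric acid, spotted onto P81 filters. Inhibitor tested at a single concentration; mean % activity of duplicates relative to DMSO control.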

[5] = molecular target: Mitogen-activated protein kinase kinase kinase 9 (Homo sapiens) (UniProt P80192); assay: Inhibition of MLK1 assessed as remaining enzyme activity at 1 uM relative to DMSO; how it was run: as §1
Chain of Mitogen-activated protein kinase kinase kinase 9 (Homo sapiens) (P80192 whole entry, looked up): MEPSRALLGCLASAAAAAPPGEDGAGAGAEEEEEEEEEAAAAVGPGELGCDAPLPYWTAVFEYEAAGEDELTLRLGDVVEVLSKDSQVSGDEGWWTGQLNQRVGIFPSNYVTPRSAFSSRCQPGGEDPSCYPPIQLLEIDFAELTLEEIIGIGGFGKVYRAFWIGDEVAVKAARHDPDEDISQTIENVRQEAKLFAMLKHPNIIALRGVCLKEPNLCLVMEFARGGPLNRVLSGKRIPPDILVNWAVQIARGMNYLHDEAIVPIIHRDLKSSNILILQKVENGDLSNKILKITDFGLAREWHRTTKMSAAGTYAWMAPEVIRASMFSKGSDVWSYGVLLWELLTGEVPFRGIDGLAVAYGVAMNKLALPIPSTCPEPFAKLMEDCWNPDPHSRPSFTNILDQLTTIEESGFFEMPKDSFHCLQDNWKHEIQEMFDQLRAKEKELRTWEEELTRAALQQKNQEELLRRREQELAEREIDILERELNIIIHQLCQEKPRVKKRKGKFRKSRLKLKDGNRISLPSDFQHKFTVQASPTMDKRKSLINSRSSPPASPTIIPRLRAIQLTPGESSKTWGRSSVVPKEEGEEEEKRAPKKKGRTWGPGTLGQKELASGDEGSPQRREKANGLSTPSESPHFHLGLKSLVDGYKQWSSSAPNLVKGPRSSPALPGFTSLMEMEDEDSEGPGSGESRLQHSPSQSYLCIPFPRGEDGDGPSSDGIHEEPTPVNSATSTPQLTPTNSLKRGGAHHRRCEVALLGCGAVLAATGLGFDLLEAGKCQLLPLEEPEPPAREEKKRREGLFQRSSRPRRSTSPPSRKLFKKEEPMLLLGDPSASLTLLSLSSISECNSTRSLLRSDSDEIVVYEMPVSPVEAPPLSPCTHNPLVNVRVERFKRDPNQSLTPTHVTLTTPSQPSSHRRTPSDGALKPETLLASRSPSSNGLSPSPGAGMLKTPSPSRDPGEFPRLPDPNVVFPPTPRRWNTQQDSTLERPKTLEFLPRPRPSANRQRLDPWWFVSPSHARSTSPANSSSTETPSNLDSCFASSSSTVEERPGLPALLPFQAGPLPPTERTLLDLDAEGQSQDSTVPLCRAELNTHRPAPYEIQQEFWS

[6] = molecular target: Serine/threonine-protein kinase STK11 (Homo sapiens) (UniProt Q15831); assay: Inhibition of LKB1 assessed as remaining enzyme activity at 1 uM relative to DMSO; how it was run: as §3
[7] = molecular target: Ephrin type-B receptor 6 (Homo sapiens) (UniProt O15197); assay: Binding affinity to EPHB6 assessed as percentage of kinase remaining bound to the bead at 1 uM by T7 phage display based binding assay; how it was run: as §2
Chain of Ephrin type-B receptor 6 (Homo sapiens) (O15197 whole entry): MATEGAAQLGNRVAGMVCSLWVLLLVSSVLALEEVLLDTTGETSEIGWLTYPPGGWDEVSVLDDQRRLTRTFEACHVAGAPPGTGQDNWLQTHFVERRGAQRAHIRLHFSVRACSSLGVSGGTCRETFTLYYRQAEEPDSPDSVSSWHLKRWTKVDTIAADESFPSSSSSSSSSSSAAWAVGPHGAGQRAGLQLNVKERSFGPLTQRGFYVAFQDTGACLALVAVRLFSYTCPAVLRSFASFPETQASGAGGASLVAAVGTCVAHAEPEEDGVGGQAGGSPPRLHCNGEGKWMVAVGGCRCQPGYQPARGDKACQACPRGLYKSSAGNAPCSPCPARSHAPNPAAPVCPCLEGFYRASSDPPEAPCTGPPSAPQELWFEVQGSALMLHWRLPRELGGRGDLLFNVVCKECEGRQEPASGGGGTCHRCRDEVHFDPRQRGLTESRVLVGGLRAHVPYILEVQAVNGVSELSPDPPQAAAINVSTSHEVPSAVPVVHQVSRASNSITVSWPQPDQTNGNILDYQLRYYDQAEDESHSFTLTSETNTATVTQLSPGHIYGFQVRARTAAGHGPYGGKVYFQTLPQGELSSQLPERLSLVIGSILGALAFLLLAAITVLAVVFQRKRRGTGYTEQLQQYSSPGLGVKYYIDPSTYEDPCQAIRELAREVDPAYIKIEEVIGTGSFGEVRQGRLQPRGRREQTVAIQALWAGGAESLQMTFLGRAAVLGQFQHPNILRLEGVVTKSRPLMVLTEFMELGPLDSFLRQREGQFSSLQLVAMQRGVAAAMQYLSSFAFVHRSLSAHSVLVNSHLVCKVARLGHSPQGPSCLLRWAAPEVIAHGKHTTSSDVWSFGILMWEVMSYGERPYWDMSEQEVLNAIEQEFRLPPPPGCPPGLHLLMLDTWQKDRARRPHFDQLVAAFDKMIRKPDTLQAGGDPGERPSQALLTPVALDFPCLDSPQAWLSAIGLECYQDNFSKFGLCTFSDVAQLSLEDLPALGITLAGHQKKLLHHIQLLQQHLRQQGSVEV

[8] = molecular target: Vascular endothelial growth factor receptor 3 (Homo sapiens) (UniProt P35916); assay: Binding affinity to FLT4 assessed as percentage of kinase remaining bound to the bead at 1 uM by T7 phage display based binding assay
How it was run: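 Kinases expressed as T7 phage fusions (full-length for small kinases, catalytic domain for large). Phage mixed with an immobilized known kinase inhibitor on streptavidin magnetic beads plus test compound at a single 1 μM concentration. Ligand displacement from the ATP site was read by quantitative PCR as % kinase/phage still bead-bound versus DMSO control. Human kinases.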

[9] = molecular target: Tyrosine-protein kinase Fyn (Homo sapiens) (UniProt P06241); assay: Binding affinity to FYN assessed as percentage of kinase remaining bound to the bead at 1 uM by T7 phage display based binding assay; how it was run: as §2
Chain of Tyrosine-protein kinase Fyn (Homo sapiens) (P06241 2-537 limits assumed): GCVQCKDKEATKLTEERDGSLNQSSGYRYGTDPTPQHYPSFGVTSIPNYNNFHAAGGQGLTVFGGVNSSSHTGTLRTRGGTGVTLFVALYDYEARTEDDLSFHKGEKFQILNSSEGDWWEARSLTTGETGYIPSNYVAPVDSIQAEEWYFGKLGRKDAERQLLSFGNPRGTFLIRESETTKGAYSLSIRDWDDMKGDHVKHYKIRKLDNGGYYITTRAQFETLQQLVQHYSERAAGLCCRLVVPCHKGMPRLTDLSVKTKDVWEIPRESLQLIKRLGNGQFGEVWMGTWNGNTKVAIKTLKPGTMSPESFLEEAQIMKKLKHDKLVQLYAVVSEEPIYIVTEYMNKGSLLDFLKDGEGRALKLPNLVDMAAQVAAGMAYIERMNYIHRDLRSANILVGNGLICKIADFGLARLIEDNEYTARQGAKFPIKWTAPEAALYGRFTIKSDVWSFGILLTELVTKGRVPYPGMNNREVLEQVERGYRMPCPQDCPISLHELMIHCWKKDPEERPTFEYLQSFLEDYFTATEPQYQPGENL

[10] = molecular target: Cyclin-G-associated kinase (Homo sapiens) (UniProt O14976); assay: Binding affinity to GAK assessed as percentage of kinase remaining bound to the bead at 1 uM by T7 phage display based binding assay; how it was run: as §2
[11] = molecular target: Dual specificity tyrosine-phosphorylation-regulated kinase 2 (Homo sapiens) (UniProt Q92630); assay: Inhibition of DYRK2 assessed as remaining enzyme activity at 1 uM relative to DMSO
Chain of Dual specificity tyrosine-phosphorylation-regulated kinase 2 (Homo sapiens) (Q92630 whole entry): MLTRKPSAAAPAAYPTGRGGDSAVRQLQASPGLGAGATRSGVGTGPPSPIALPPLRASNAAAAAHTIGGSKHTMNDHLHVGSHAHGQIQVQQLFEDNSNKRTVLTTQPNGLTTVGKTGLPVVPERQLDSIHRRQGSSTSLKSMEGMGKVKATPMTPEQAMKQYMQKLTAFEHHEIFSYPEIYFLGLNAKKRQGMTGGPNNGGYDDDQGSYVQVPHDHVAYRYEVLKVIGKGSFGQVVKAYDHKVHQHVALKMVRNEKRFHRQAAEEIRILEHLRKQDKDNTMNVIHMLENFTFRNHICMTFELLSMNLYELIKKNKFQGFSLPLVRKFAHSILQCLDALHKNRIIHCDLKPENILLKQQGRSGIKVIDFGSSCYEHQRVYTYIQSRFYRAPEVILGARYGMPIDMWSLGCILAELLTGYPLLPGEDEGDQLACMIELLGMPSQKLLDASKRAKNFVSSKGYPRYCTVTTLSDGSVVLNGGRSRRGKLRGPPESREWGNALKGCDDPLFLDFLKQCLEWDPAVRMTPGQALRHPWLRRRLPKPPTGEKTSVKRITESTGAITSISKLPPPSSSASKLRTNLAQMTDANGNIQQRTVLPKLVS
How it was run: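 Radiometric kinase assay run robotically at room temperature for 30 min, linear in time and enzyme. Conditions: 10 mM magnesium acetate, [γ-33P]ATP (800 cpm/pmol) at 5, 20 or 50 μM per kinase, at or below its ATP Km. Started with MgATP and stopped with orthophosphoric acid, then spotted on P81 filters. Reported as mean % activity of duplicates versus DMSO controls.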

Activity [1] [%] | Activity [2] [%] | Activity [3] [%] | Activity [4] [%] | Activity [5] [%] | Activity [6] [%] | Activity [7] [%] | Activity [8] [%] | Activity [9] [%] | Activity [10] [%] | Activity [11] [%] | SMILES
111 | 93 |  |  |  |  |  |  |  |  |  | COc1ccccc1-n1c(-c2ccccc2C)cn2c3c(=O)[nH]c(=O)n(C)c3nc12
 |  | 83 | 22 | 45 | 75 | 32 | 93 | 0.25 | 49 | 86 | COc1ccccc1-n1c(-c2cc(O)ccc2C)cn2c3c(=O)[nH]c(=O)n(C)c3nc12
